Source: PubChem BioAssay
Shown is part of a subset that was picked to be rich in hits.
Insulin prom act: TRM-6 insulin promoter activation. TRM-6 cells (human fetal islet line), insulin promoter eGFP reporter, imaging; plate-scaled: unstimulated 0, stimulated control 100. activation, % at 2 µM. actives 0.81% (n = 130,000). AID 1296;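 active = activation at 2 µM above a set limit, confirmed on inspection of the cell images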;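 note: share of cells whose green reporter signal exceeds an intensity cutoff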
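System – TRM-6 insulin promoter–eGFP reporter cells · Probe or stimulus – 0.75 µM tamoxifen as reporter inducer · Dosing – single-point 2 µM compound dose · Incubation – tamoxifen pre-incubation 15 h overnight, then compound exposure 48 h at 37 °C · Measured by – fixed-cell fluorescence microscopy, eGFP plus Hoechst · Evaluation – percent GFP-positive cells normalized to per-plate controls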
Active calls of the source: *; [ ] = dose if it differs, or a comment.

SMILES	Insulin prom act
O=C(Nc1ccc(Br)c(Cl)c1)C1CC1	-75
CC(=O)c1cc2c(C)c(C(=O)c3ccccc3)oc2cc1O	0
O=C(N/C(=C/c1cccs1)C(=O)N1CCCCCC1)c1ccccc1	252
COc1ccc(C(=O)c2c[nH]c(C(=O)NCCCN3CCOCC3)c2)cc1	-8
CCN1/C(=C/c2ccc3cccc(C)c3[n+]2CC)Sc2ccccc21	233*
O=S(=O)(Nc1ccc(S(=O)(=O)Nc2nccs2)cc1)c1ccc2c(c1)OCCO2	-5
CCCOC(=O)c1ccc(-c2c(C)noc2-c2ccc(OC)cc2O)o1	4
COC(=O)Nc1nn(-c2ccc(OC)cc2)c(=O)c(C#N)c1C	287*
O=C1CC(C2CCCO2)C(=O)N1c1ccccc1 (stereo not drawn)	311
O=C(NCc1ccccc1)c1ccc(N2C(=O)C3CCCCC3C2=O)cc1 (stereo not drawn)	-5
CCOc1ccccc1NC1=C(Cl)C(=O)N(c2ccc(OC)cc2)C1=O	3
Cn1c(=O)[nH]c(=O)c2c1nc(CN1CCN(c3ccc(F)cc3)CC1)n2CCc1ccccc1	329
CCCCn1nnnc1SCC(=O)NCc1ccccc1	267
COc1cc(OC)c(S(=O)(=O)N2CCCCC2)cc1S(=O)(=O)N1CCCCC1	-93
Cc1ccc(SCC(=O)NN2C(=O)c3ccccc3C2=O)cc1	8
c1coc(Cn2c(SCc3nc4ccccc4[nH]3)nnc2-c2cccs2)c1	123*
Cc1ccc(C)c(NC(=O)c2ccc[n+](Cc3ccc([N+](=O)[O-])cc3)c2)c1	233*
CC(=O)N(c1ccc(C(C)C)cc1)C1C=CS(=O)(=O)C1 (stereo not drawn)	3
COc1ccc(CNCC(=O)Nc2sccc2C#N)cc1	-6
O=C(Cn1c(=S)[nH]c2ccccc2c1=O)N1CCN(c2ccc(F)cc2)CC1	0
O=C1C=CC(O)(c2cc(=O)c3c(O)cc(O)cc3o2)C=C1	224
Cc1c(C(=O)C(=O)NCCc2ccc(S(N)(=O)=O)cc2)c2ccccc2n1C	-6
CN(C)C(=O)CN(c1ccc2c(c1)OCO2)S(C)(=O)=O	-71
COc1ccc(CNC(=O)COC(=O)CCc2c[nH]c3ccccc23)cc1	0
CCOC(=O)N(NC(=O)C(O)(C(C)C)C(C)C)c1ccccc1	112*
SMILES	Insulin prom act
Cc1ccc(N=Nc2ccc(O)c3ncccc23)cc1	123
COc1ccc(S(=O)(=O)N(C)CC(=O)N2CCCCC2)cc1Cl	233
Cc1ccc(C(=O)Nc2cccc(C(=O)NCc3ccco3)c2)cc1	8
O=C(N1CCCCCC1)N1CCN(C(=O)N2CCOCC2)CC1	488*
CCNC(=S)N(CCc1c(C)[nH]c2ccccc12)Cc1cc(OC)c(OC)c(OC)c1	-10
Cc1ccc(Nc2nc(N)nc(CSc3nnc(-c4ccncc4)o3)n2)cc1	-41
CN(Cc1ccccc1)Cc1nc2c([nH]1)c(=O)n(C)c(=O)n2C	105*
O=C(Nc1ccc(C(=O)O)cc1)Nc1ccc(F)cc1F	-9
CC(C)C(CCN1C(=O)CCC1=O)C1CCOC(C)(C)C1 (stereo not drawn)	-5
Cc1ccc(N2C(=O)c3ccc(C(=O)O)cc3C2=O)c(C)c1	7
CC[n+]1c(/C=C/N(C)c2ccccc2)oc2ccccc21	156
C=CCn1c(SCC(=O)NCc2ccc3c(c2)OCO3)nnc1-c1cccnc1	-76
CS(=O)(=O)c1ccc(C(=O)N2CCN(Cc3ccccc3)CC2)cc1	0
CC(=O)Nc1cc(-c2ccc(Cl)cc2)[nH]n1	-8
CCOC(=O)c1c(C)cc(C)n2c1nc1ccccc12	-75
CCOC(=O)c1cnn(-c2cc(Oc3ccccc3C)ncn2)c1N	-10
CCN(CCNC(=O)C1CCC(=O)N1Cc1ccc(C)cc1)c1ccccc1 (stereo not drawn)	0
Cc1cc(NC(=O)CSc2nccn2-c2ccc(Cl)cc2)no1	0
FC(F)(F)c1cccc(N2CCN(CC3CC4C=CC3C4)CC2)c1 (stereo not drawn)	-8
Cc1ccc(C(=O)NNC(=O)CSc2nnc(-c3ccccc3)n2Cc2ccccc2)cc1	-7
O=C(CSc1ncnc2c1cnn2CCc1ccccc1)Nc1cccc(C(F)(F)F)c1	9
Cn1c(=O)c2c(nc(SCC(=O)O)n2Cc2cc3c(cc2Cl)OCO3)n(C)c1=O	1
CCOc1ccccc1C(=O)N1c2ccccc2Sc2ccccc21	100*
O=C(/C=C/c1ccc(Cl)c([N+](=O)[O-])c1)NCc1cccnc1	-9
CC(C(=O)NC1=NCCS1)N1C(=O)C2CC=CCC2C1=O (stereo not drawn)	121*
SMILES	Insulin prom act
CCOc1cc(-c2noc(CCC(=O)Nc3cccnc3)n2)ccc1OC	-3
C/C(=N/OC(=O)C1CC12CCC2)c1ccc(Br)cc1 (stereo not drawn)	7
Cc1ccc(-c2nnn(CC(=O)N(CC3CCCO3)C(C(=O)NC3CCCC3)c3ccc(O)cc3)n2)o1 (stereo not drawn)	7
Cc1nnc(NC(=O)c2sc3nc(-c4cccs4)cc(C(F)(F)F)c3c2N)s1	107*[may fluoresce]
CC(C)(C)c1ccc(C(=O)N/C(=C\c2cccs2)C(=O)NCc2ccco2)cc1	3
COc1cccc(C2c3[nH]c4ccccc4c3CCN2C(=O)Cn2cncn2)c1OC (stereo not drawn)	-2
Cc1ccccc1N1CCN(C(=O)CN2C(=O)c3ccccc3C2=O)CC1	0
CN(C)c1nc(N)nc(CSc2nnnn2-c2ccc(F)cc2)n1	8
CN1CCN(C2=CC3=CC(=C(C#N)C#N)CCC3CC2)CC1 (stereo not drawn)	641*
CCOC(=O)c1cc2sccc2n1CC(=O)C(C)(C)C	213*
O=C(CN1CCc2ccccc2C1)Nc1ccc(F)cc1F	-6
CC(=O)c1ccc(N2CCN(S(=O)(=O)c3cccc(S(=O)(=O)N4CCOCC4)c3)CC2)cc1	-4
C=CCN1C(=O)c2cccc3c(N4CCCCC4)ccc(c23)C1=O	669*
Cc1ccnc(SCC(=O)N2CCc3ccccc3C2)n1	0
O=C1CN(Cc2ccccc2)C(=NCc2ccco2)S1	292
Cc1nnc(N2CCOCC2)c2nn(-c3cccc(Cl)c3)c(C)c12	233*
COc1cc(-c2nc(S(=O)(=O)c3ccc(Cl)cc3)c(N3CCOCC3)o2)cc(OC)c1OC	114
COc1ccc(NS(=O)(=O)c2cc(N/C(=N\S(=O)(=O)c3ccccc3)c3ccc(F)cc3)ccc2Cl)cc1	76*
Cc1ccc(C(=O)NCC(=O)NCC(=O)OCC(=O)c2cccs2)cc1	471*
CCOC(=O)C1=C(C)NC(SCc2cc(=O)[nH][nH]2)=C(C#N)C1c1cccs1 (stereo not drawn)	244
Cc1c(N(C(=O)CNC(=O)c2ccccc2)C2(C(=O)NC3CCCCC3)CCCCC2)c(=O)n(-c2ccccc2)n1C	147
O=C(Nc1ccc(S(=O)(=O)N2CCCCC2)cc1)c1ccncc1	8
N#CCC(=O)Nc1ncc(Cc2ccccc2Cl)s1	0
O=C(OCn1ncc(Cl)c(Cl)c1=O)c1ccc(F)cc1	243*
CCN1C(=O)CC(C(=O)OC)=C1C	6
CCc1ccc(NC(=O)CCn2ccnc2C)cc1	6
Cc1nc(N2CCN(S(=O)(=O)c3ccccc3)CC2)c2c3c(sc2n1)CC(C)CC3 (stereo not drawn)	0
CCN1C(c2ccccc2)=C(c2ccccc2)S/C1=C\C=C1/SC(=S)N(C)C1=O	5
O=C(CCn1c(=O)oc2ccccc21)N1CCN(c2ccccc2Cl)CC1	128
O=[N+]([O-])c1cc(C(F)(F)F)ccc1NCCNC(=S)Nc1ccc(Cl)cc1	7
